Source: ChEMBL document CHEMBL5104207, “Synthesis, biological evaluation and computational studies of pyrazole derivatives as Mycobacterium tuberculosis CYP121A1 inhibitors” (RSC Med Chem, 2022)
Values after ≈ are worked out from the molar mass of the structure shown.

Test system: Mycobacterium tuberculosis
Experiment: Antimycobacterial activity against Mycobacterium tuberculosis H37Rv assessed as inhibition of bacterial growth for 5 weeks by spot culture growth inhibition assay
Format: functional
Conditions: 840 h
Summary of the method: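 M. tuberculosis H37Rv grown shaking at 37 °C in 7H9 with 0.5% glycerol, 10% OADC and 0.025% Tween 80 to OD 1, then diluted 1:100 and 2 µL spotted. Wells hold 7H10 agar with 0.5% glycerol and 10% OADC plus compound, two-fold serial dilutions in DMSO from 150 μg mL-1. Plates used within 24 h. Incubated 37 °C for five weeks, then MIC90 recorded.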

CC(C)Oc1ccc(-c2nn(-c3ccc(Cl)cc3)cc2Cn2ccnc2)cc1
MIC90: 15.3 µM (≈ 6.01 µg/mL)
